According to article PMC9295256 (Journal of medicinal chemistry, 2021):

Assays:
human NEP = human NEP (Homo sapiens, UniProt P08473); experiment: Peptidase selectivity: neprilysin, fluorogenic substrate; assay type: biochemical; settings: eight-point concentration–response up to 300 μM; substrate 10 μM
[1] = molecular target: human angiotensin-converting enzyme (Homo sapiens, UniProt P12821); experiment: Peptidase selectivity: ACE, fluorogenic substrate; assay type: biochemical; settings: eight-point concentration–response up to 300 μM; substrate 10 μM
Summary of the method: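 Continuous fluorogenic assay with recombinant human ACE in artificial CSF at 37 °C. Test compound (from 30–50 mM DMSO stocks) was preincubated with enzyme for 10 min. The reaction was started with Mca-[…]Dnp)-OH (10 µM), and fluorescence (ex 320/em 405 nm) was read continuously for 20 min; n = 4.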

recombinant rat Nln = recombinant rat Nln (Rattus norvegicus, UniProt P42676); experiment: Nln activation, continuous quenched fluorescence substrate; assay type: biochemical
human ACE2 = human ACE2 (Homo sapiens, UniProt Q9BYF1); experiment: Peptidase selectivity: ACE2, fluorogenic substrate; assay type: biochemical; settings: eight-point concentration–response up to 300 μM; substrate 10 μM
Summary of the method: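 Recombinant human ACE2 was tested in artificial CSF at 37 °C with a 10 min preincubation of enzyme and test compound (from 30–50 mM DMSO stocks). Mca-Ala-Pro-Lys(Dnp) (10 µM) started the reaction, and fluorescence (320 nm excitation, 405 nm emission) was followed continuously for 20 min; n = 4.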

[2] = molecular target: Rat recombinant neurolysin (Rattus norvegicus, UniProt P42676); experiment: Hydrolysis of endogenous substrates BK and NT by Nln, LC-MS/MS; assay type: biochemical; settings: compound 10 or 30 μM, Nln 0.5 nM
Summary of the method: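 In-house recombinant rat Nln (0.5 nM) was preincubated 10 min at 37 °C with test compound (10 or 30 µM), then given bradykinin (20 µM) for a further 10 min at 37 °C. BK-(1–5) was quantified by LC–MS/MS (water/acetonitrile with 0.1% formic acid gradient, column 40 °C) as a peak-area ratio to internal standard; n = 3.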

human TOP = human TOP (Homo sapiens, UniProt P52888); experiment: Peptidase selectivity: thimet oligopeptidase, fluorogenic substrate; assay type: biochemical; settings: eight-point concentration–response up to 300 μM; substrate 15 μM
[3] = Brain protein binding, rapid equilibrium dialysis; assay type: in vitro ADME; settings: mouse, mouse brain homogenate (dilution factor D = 5)
Summary of the method: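 Mouse brain homogenate spiked to 500 ng/mL final (from a 10 µg/mL aqueous dilution of DMSO solution) was dialysed against DPBS across an 8 kDa cutoff membrane for 4 h at 37 °C with 250 rpm orbital shaking. Both chambers were sampled and quantified by LC–MS/MS. fu,d = receiver/donor, corrected to undiluted fu with D = 5. Done in triplicate.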

[4] = tested on: co-culture of primary mouse astrocytes and immortalized mouse endothelial cells (bEnd3); assay type: in vitro ADME; settings: ratio of Pe values
[5] = assay type: in vitro ADME, mouse; settings: CD-1 (source of the primary astrocytes), mouse

Chain of recombinant rat Nln (P42676 38-704): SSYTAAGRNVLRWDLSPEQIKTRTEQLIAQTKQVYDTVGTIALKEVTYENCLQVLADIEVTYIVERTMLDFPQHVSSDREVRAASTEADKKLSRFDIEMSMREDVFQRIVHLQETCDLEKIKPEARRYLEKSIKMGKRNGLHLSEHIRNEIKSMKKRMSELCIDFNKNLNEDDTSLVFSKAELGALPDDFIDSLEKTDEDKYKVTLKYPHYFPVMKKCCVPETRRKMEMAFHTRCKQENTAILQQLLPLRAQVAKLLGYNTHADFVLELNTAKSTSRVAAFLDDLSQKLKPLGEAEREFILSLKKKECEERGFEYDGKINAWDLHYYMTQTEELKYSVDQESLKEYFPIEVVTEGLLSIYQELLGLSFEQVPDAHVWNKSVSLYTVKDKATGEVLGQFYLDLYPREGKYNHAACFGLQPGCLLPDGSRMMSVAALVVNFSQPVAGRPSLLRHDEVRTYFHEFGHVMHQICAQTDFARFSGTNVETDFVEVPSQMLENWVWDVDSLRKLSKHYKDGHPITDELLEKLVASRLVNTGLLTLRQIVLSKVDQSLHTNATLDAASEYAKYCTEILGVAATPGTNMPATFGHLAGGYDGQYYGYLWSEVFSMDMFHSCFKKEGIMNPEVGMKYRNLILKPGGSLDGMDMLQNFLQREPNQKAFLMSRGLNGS
Chain of Rat recombinant neurolysin (P42676 38-704): as above
Chain of human NEP (P08473 whole entry): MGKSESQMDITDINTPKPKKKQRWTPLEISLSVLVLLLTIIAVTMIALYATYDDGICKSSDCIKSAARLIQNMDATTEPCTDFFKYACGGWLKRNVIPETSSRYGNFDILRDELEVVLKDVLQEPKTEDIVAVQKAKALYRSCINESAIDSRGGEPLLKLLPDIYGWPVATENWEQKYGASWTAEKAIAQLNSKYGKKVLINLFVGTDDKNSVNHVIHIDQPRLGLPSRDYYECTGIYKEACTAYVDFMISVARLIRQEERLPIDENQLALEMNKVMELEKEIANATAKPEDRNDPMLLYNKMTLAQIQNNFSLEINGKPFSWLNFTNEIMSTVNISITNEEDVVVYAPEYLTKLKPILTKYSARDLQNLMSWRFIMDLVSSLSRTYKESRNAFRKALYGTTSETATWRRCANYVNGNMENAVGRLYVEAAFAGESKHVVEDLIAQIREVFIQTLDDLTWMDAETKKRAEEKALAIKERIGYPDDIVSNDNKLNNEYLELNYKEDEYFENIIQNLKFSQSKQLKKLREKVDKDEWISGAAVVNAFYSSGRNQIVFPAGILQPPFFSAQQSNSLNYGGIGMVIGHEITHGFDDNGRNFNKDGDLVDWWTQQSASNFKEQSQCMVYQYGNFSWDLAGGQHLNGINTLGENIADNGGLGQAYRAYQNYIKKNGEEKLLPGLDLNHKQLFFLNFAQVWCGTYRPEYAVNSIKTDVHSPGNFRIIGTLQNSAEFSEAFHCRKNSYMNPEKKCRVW
Chain of human TOP (P52888 whole entry): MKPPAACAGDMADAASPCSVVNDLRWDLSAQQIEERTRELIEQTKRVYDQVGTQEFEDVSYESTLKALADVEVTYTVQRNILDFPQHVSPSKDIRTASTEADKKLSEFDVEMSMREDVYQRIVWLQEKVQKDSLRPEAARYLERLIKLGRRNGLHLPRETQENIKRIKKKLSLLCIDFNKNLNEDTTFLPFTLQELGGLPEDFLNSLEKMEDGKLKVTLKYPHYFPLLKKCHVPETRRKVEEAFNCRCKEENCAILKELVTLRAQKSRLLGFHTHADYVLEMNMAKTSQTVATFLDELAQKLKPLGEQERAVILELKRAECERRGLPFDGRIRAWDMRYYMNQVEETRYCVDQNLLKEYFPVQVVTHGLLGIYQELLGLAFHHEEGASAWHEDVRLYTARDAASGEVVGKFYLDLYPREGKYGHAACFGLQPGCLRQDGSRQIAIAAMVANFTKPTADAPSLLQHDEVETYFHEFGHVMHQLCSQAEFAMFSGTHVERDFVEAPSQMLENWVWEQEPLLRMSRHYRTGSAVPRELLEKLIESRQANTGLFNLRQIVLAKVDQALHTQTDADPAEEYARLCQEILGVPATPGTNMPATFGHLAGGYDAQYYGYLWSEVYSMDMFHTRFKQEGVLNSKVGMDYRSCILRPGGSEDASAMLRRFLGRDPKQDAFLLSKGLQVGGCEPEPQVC
Chain of human angiotensin-converting enzyme (P12821 30-1306): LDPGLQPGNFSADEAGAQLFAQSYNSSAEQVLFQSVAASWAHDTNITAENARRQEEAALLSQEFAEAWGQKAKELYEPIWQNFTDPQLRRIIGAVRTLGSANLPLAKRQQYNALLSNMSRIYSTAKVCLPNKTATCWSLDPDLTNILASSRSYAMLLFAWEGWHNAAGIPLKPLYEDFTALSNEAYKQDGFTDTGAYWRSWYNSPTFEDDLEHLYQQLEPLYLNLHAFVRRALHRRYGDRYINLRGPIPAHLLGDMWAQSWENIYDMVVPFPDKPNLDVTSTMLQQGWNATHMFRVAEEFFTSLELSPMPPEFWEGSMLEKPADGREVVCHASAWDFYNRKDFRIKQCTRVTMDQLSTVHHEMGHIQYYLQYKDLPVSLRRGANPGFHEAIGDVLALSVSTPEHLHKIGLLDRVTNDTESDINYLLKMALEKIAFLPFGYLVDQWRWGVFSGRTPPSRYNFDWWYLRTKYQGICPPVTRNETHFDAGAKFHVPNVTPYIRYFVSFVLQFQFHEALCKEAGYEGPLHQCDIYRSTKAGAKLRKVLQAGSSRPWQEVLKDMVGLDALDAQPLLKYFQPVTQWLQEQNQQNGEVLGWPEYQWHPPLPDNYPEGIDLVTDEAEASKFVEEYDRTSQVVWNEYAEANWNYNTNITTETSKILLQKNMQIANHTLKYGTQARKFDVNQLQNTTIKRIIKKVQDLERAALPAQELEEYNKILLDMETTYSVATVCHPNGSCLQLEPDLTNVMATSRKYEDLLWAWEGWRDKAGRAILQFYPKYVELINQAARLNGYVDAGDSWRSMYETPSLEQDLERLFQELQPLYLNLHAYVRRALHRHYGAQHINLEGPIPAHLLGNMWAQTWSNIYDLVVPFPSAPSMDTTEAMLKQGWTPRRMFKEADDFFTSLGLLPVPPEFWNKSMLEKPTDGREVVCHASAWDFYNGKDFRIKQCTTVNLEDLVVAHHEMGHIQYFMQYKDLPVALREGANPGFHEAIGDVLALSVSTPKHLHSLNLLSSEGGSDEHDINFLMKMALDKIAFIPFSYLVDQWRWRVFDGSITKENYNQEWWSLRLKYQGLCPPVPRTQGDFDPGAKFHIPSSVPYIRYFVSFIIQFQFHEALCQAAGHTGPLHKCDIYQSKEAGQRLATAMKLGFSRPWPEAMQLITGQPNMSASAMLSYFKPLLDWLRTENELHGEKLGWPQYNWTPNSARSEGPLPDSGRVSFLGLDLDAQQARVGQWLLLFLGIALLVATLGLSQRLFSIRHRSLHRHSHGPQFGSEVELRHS
Chain of human ACE2 (Q9BYF1 18-805): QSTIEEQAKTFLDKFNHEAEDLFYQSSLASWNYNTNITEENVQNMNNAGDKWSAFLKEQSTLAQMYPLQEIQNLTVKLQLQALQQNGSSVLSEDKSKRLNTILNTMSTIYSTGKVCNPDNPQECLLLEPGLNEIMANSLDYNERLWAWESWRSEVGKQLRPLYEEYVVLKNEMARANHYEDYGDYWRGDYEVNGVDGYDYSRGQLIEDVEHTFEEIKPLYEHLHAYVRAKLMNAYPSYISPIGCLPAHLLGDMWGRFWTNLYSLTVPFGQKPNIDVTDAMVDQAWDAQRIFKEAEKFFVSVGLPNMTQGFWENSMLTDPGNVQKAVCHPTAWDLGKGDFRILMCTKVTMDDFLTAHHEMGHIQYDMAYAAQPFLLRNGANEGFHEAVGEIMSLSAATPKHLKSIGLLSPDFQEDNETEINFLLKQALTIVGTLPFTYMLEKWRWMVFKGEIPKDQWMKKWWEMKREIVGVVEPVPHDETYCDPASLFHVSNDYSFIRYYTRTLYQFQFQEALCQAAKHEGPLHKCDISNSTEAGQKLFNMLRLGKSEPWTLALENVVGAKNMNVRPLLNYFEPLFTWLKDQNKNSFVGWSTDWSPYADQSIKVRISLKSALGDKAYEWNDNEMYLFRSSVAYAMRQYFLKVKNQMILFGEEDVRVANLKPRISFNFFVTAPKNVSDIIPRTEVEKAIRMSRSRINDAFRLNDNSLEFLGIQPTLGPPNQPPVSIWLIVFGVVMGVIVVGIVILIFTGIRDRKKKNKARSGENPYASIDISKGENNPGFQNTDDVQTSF

N[C@@H](Cc1c[nH]cn1)C(=O)Nc1cccc2cccnc12 [Compound 11a, (S)-2-Amino-3-(1H-imidazol-4-yl)-N-(quinolin-8-yl)propanamide]
effect on catalytic activity of NEP (human NEP): None of the three compounds showed appreciable inhibition | effect on catalytic activity of ACE [1]: inhibition of ACE at high concentration | Amax, maximum % activation achieved (95% CI) (recombinant rat Nln; 100% = normal enzyme turnover, mean of n = 4, 95% CI in parentheses): 281.2 (266.7 to 297.1) % | increase in potency over the least active hit (recombinant rat Nln; A50 ratio): > 30 fold | increase in potency over the most active hit (recombinant rat Nln; A50 ratio): > 10 fold | mean Amax of the two enantiomers (recombinant rat Nln; mean over L and D enantiomer): 285% | effect on catalytic activity of ACE2 (human ACE2): inhibition of ACE2 at high concentrations | hydrolysis of BK by Nln, formation of BK-(1–5) ([2]; BK 20 μM): enhanced hydrolysis of BK | hydrolysis of NT by Nln, formation of NT-(1–10) ([2]; NT 20 μM): hydrolysis of NT by Nln was also enhanced | effect on catalytic activity of TOP (human TOP): No appreciable inhibition | fraction unbound at 4 h, 500 ng/mL [3]: 0.062 ± 0.011 | increase in BBB permeability / brain penetration over hit compounds 1 and 4 [4]: 4–5 fold | Papp A→B at 120 min, 10 μg/mL [5]: 19 ×10⁻⁶ cm/s
